Assay outcomes from PubChem.
Most compounds without a hit are left out; they make up all but 4% or so of the library.
ABHD5-PLIN5 inh: ABHD5-PLIN5 protein interaction inhibition. Q00G26+Q8WTS1. Split G. princeps luciferase complementation, luminescence, 4 h. inhibition, % at 4 µM. 0.78% of 360,000 active;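 active = inhibition above the mean inhibition across every tested compound plus 3 SD, cut at about 22% in these data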;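 note: 0% = DMSO only wells and the 100% control is not disclosed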
Target sequence (Q00G26 whole entry, looked up): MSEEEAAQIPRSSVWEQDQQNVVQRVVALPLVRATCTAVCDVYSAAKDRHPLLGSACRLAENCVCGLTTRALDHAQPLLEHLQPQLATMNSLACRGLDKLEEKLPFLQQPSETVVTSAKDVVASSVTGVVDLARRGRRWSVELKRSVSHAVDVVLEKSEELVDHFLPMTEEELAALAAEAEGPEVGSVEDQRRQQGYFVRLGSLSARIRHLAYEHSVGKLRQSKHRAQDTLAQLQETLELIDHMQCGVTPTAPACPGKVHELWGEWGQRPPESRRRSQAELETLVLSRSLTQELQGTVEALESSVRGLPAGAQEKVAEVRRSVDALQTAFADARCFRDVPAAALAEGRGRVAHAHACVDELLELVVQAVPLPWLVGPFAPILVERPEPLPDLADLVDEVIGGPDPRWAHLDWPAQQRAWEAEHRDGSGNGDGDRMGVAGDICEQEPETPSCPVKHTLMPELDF
Target sequence (Q8WTS1 whole entry, looked up): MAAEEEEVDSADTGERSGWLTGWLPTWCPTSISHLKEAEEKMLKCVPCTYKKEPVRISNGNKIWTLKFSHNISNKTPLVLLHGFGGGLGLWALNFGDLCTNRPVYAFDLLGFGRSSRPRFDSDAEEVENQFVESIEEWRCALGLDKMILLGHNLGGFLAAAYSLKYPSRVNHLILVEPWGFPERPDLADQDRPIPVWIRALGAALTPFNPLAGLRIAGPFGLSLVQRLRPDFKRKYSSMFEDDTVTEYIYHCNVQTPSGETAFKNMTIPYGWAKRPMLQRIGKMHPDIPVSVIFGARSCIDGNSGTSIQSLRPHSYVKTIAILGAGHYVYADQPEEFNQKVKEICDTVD
Granule exo inh: blocks lytic granule exocytosis; TALL-104 LAMP-1 surface exposure, flow cytometry; cells stimulated with thapsigargin and PMA; inhibition, % at 10 µM; 0.66% of 360,000 active; AID 651702;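 active = inhibition above about 55%, limit read from the data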
Mdm2 MdmX PPI: disrupts the human Mdm2-MdmX interaction; O15151+Q00987; SaOS-2 split-luciferase Mdm2/MdmX complementation, luminescence; inhibition, % at 8 µM; 3% of 330,000 active; AID 485346;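 active = inhibition of at least 50% at 8 µM in the primary screen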
XBP1 UPR activ: activators of adaptive arm of unfolded protein response (XBP1); activation, % at 20 µM; AID 463104; CHO-XBP1 luciferase reporter, IRE1-XBP1 UPR activation, luminescence; percent of tunicamycin response, DMSO as zero; 0.33% of 330,000 active;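 active = versus positive control, 20 µM dose yields 30% or more activation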;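 note: 100% = tunicamycin at 10 µg/mL and 0% = DMSO only wells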
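Material: CHO-XBP1 cells stably carrying IRE1-XBP1-driven luciferase reporter | Medium: F12 with 10% serum | Compound dosing: 20 µM single concentration, DMSO 1% | Incubation: Overnight seeding at 37 °C, 6 h compound treatment at 37 °C | Detection: Steady-Glo luminescence read | Read-out basis: % activation of reporter signal versus tunicamycin and DMSO controls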
UPR CHOP act: activators of apoptotic arm of unfolded protein response (CHOP). activation, % at 10 µM. 0.34% of 330,000 active. CHO-CHOP luciferase reporter, UPR activation, luminescence; percent of tunicamycin response over DMSO baseline;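 active = at 10 µM dose, activation of 40% or more, normalized to positive control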;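 note: 100% = tunicamycin at 10 µg/mL and 0% = DMSO alone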
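Test system: CHO-CHOP cells, stable luciferase reporter of PERK-eIF2a-CHOP signalling | Quantity: 500 CHO-CHOP cells per well | Buffer or medium: F12 plus 10% serum | Compound dosing: 10 µM single point, 0.5% DMSO | Schedule: 6 h compound treatment, 37 °C | Signal: Luciferase luminescence | Control set: Tunicamycin high control, DMSO low control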
Mdm2-MdmX conf: human Mdm2/MdmX binding inhibition, confirmed; shares compounds with Mdm2 MdmX PPI; luminescent assay; inhibition, % at 8 µM; 55% of 10,000 active; AID 489028; in the data active = inhibition above about 40%
Full FLuc ctr: counter-screen for Mdm2/MdmX inhibitors: full-length luciferase. 77% of 6,200 active. shares compounds with Mdm2 MdmX PPI. SaOS-2 full-length luciferase counterscreen, luminescence. inhibition, % at 8 µM;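 active = mean inhibition at 8 µM reaching about 37%, which flags the compound as non-specific, limit read from the data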;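 note: p53-null SaOS-2 cells with luciferase driven by a doxycycline-inducible promoter; compound on cells about two nights before reading with doxycycline added after day one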
Active calls of the source: *; nt = not tested or not shown.

SMILES	ABHD5-PLIN5 inh	Granule exo inh	Mdm2 MdmX PPI	XBP1 UPR activ	UPR CHOP act	Mdm2-MdmX conf	Full FLuc ctr
COc1ccc(CSCC(=O)N/N=C/c2ccccc2O)cc1	4	0	57*	0	-1	36	65*
c1cncc(-c2noc(-c3cccc4ccccc34)n2)c1	5	-1	-128	8	8	nt	nt
Cc1cc(C)cc(C(=O)O/N=C(\N)c2ccc(Br)cc2)c1	2	-1	100*	0	5	78*	90*
CC(C)c1nc(NCc2ccccc2)c(C#N)c2c1CCCC2	-3	-5	42	4	2	nt	nt
O=C(O)c1ccc(-c2nc(-c3ccccc3)c(-c3cccs3)[nH]2)cc1	-2	-1	8	-2	-1	nt	nt
CC1=C(C(=O)OCc2ccc3c(c2)OCO3)C(c2ccc(O)c([N+](=O)[O-])c2)NC(=O)N1 (centres undefined)	8	-4	51*	-5	-1	35	nt
COc1ccc(-c2nc3ccccc3c(C(=O)Nc3ccc(S(=O)(=O)Nc4cc(C)on4)cc3)c2C)cc1	0	3	76*	-4	0	56*	53*
COc1cc(NS(=O)(=O)c2ccc(N/C=C(\C#N)c3nc4cc(Cl)ccc4o3)cc2)nc(OC)n1	-2	-1	54*	-1	0	44*	35
COc1ccc(C(=O)n2ncc(C#N)c2N)cc1	3	5	nt	nt	nt	nt	nt
Cc1cc(C)c2oc(-c3ccc(Cl)c(NC(=O)c4ccc(C#N)cc4F)c3)nc2c1	-4	0	69*	19	33	-12	nt
COc1ccc(CNCCC(c2ccc(F)cc2)c2ccc(OC(C)C)cc2)cc1OC (centres undefined)	1	6	93*	-1	-1	34	76*
COC(=O)c1[nH]c2ccc(C)cc2c1NC(=O)CCN1CCN(C2CCCCC2)CC1	nt	nt	22	-1	1	nt	nt
COc1ccc(C2CC(c3cccs3)=NN2C(=O)CCC(=O)O)cc1 (centres undefined)	-1	1	-18	-5	2	nt	nt
CN(C)CC1CCCCC1OC(=O)c1ccc(Cl)cc1 (centres undefined)	1	-2	9	0	1	nt	nt
COc1cc(OC)c2cc(C(=O)N/N=C/c3ccccc3O)[nH]c2c1	1	-5	73*	-1	-2	68*	38*
O=C(CSc1nc2c(sc3ccccc32)c(=O)n1CCCN1CCOCC1)NC1CCCC1	3	1	-5	-1	1	nt	nt
COc1ccccc1CN(C)C(=O)c1cc(-c2cccs2)nc2ccccc12	8	50	61*	0	2	39	57*
CC(=O)Nc1ccc(S(=O)(=O)N[C@@H](C)C(=O)OCC(=O)c2ccc(Br)s2)cc1	-2	-5	nt	nt	nt	nt	nt
CCC(C)N(CC(=O)Nc1cccc(C)c1C)C(=O)CCl (centres undefined)	18	1	100*	-2	4	99*	52*
Oc1cc(Nc2ccncc2)cc2cccnc12	-6	-6	38	5	1	nt	nt
CCOC(=O)N1CCN(CC(O)COCc2ccccc2)CC1 (centres undefined)	0	0	-2	0	-1	nt	nt
O=c1cc(N2CCN(c3cccc(Cl)c3)CC2)[nH]c(=O)n1C1CCCCC1	4	-4	84*	6	-3	72*	40*
Clc1ccc(CSc2nnc(-c3ccc4c(c3)OCO4)o2)cc1	-4	3	3	0	0	nt	nt
COCCCNC(=O)c1c(N)n(/N=C/c2ccccn2)c2nc3ccccc3nc12	1	0	32	2	2	nt	nt
Cc1ccc2[nH]c(C(=O)N/N=C/c3ccccc3O)c(C)c2c1	-6	-8	59*	3	7	78*	25
SMILES	ABHD5-PLIN5 inh	Granule exo inh	Mdm2 MdmX PPI	XBP1 UPR activ	UPR CHOP act	Mdm2-MdmX conf	Full FLuc ctr
O=C(CCc1ccccc1)NC1(Cc2ccccc2)CCN(CCc2cccs2)C1=O (centres undefined)	-3	-9	22	-3	2	nt	nt
CCCc1nn2c(=O)cc(COc3ccc(NC(=O)c4ccco4)cc3)nc2s1	2	-4	74*	-6	3	0	nt
COc1ccc(N(CC(=O)Nc2cccc(C(=O)O)c2)S(=O)(=O)c2c(C)noc2C)cc1	0	-7	16	1	7	nt	nt
N=c1c2c(n(Cc3cccc(Cl)c3)c3c1CCC3)CCCC2	9	-4	58*	2	2	42*	64*
O=C(Nc1ccc(N2CCOCC2)cc1)c1cc(-c2ccncc2)nc2ccccc12	-1	-1	0	0	3	nt	nt
O=C(O)CCC(=O)Nc1ccc(F)cc1	-7	1	-13	-2	-1	nt	nt
O=c1c2ccccc2c(C=Nc2cccc(O)c2)c(O)n1-c1ccc2c(c1)OCO2	3	13	82*	3	2	36	nt
O=C(NC1CCN(C(=O)N2c3ccccc3Sc3ccccc32)CC1)c1ccccc1Cl	5	5	32	-6	0	nt	nt
COC(=O)[C@@]1(Cc2ccccc2)[C@H]2C(=O)N(Cc3ccccc3)C(=O)[C@H]2[C@H]2CN=C(SCc3ccc(C)cc3)N21	-7	1	58*	0	2	65*	46*
CNC(=O)C(=O)NCC1OCCCN1S(=O)(=O)c1ccc2c(c1)OCCO2 (centres undefined)	-5	-2	15	-4	1	nt	nt
CCOC(=O)C1=C(c2ccccc2)NC(N)=NC1c1ccc(OCc2ccc(Cl)cc2)c(OC)c1 (centres undefined)	10	3	100*	5	3	60*	94*
O=C(Nc1cccc(Cl)c1)Nc1nnc(-c2ccncc2)s1	6	10	100*	-1	3	98*	56*
CC(CNC(=O)c1cc(COc2c(F)cccc2F)on1)c1ccccc1 (centres undefined)	-4	-1	16	1	1	nt	nt
CSc1nnc(C)c(=O)n1COC(=O)COc1ccc2ccccc2c1	6	-5	6	-6	0	nt	nt
Cn1c2ccccc2c(=O)c2cc(C#CC3(O)CCCCC3)ccc21	5	10	69*	-8	-6	53*	169*
O=C(Nc1cccc(-c2ccc(N3CCCCC3)nn2)c1)C(F)(F)F	-7	-6	60*	-12	-8	45*	74*
CCc1cc(-c2[nH]ncc2-c2ccc3c(c2)OCO3)c(O)cc1O	-1	12	78*	-3	-3	73*	38*
